Screening data (PubChem)
The list is not random: actives were taken first. Their share in the collection is about 4.9%.
STAT3 inh – STAT3 signaling inhibition; U3A cells, IL-6 STAT3-luciferase reporter, luminescence; host cell line lacks STAT1; inhibition, % at 5.5 µM; hit rate 0.89% among 190,000;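 active = inhibition above the mean inhibition across all screened compounds plus 3 SD, cut at about 44% in these data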;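 note: 0% = DMSO only wells and 100% = 100 µM nifuroxazide control wells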
NF-kB neuron act – raises NF-kB expression in human neuronal cells; NF-kB reporter expression; hits give high values; fold change at 12.5 µM; hit rate 1.6% among 190,000; in the data active = fold change above about 3.3
APP 5'UTR act – APP 5'UTR luciferase reporter activation | SH-SY5Y APP 5'UTR luciferase reporter, luminescence; zero percent = DMSO vehicle wells | activation, % at 2 µM | hit rate 1% among 190,000;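 active = activation above a set limit, based on mean plus 3 SD of controls, cut at about 140% in these data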
STAT1 inh – inhibitors of IFN-gamma induced STAT1 signaling | AID 920 | hit rate 0.35% among 200,000 | NIH 3T3 STAT1-luciferase reporter, luminescence | inhibition, % at 5.5 µM;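 active = inhibition above a set limit, the mean inhibition across all tested compounds plus 3 SD, cut at about 34% in these data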;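 note: 0% = IFN-gamma with DMSO and 100% = IFN-gamma with 300 µM nifuroxazide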
STAT3 act-1 – increases IL-6 driven STAT3 reporter signal | activation (% of control), % at 5.6 µM | hit rate 0.91% among 190,000 | U3A cells, IL-6 STAT3-luciferase reporter, luminescence; 100% = signal with IL-6 EC80 alone | AID 871;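 active = activation above the screen-wide mean of compound activation plus 3 SD, cut at about 130% in these data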;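 note: 0% = background luminescence of wells with medium and substrate only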
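Detection: reporter luminescence signal / Assay system: STAT1-lacking human U3A cells, STAT3 luciferase reporter / Incubation: compound pre-incubation 1 h before IL-6, then 6 h stimulation at 37 °C / Control set: IL-6-only high control / Read-out: % activation relative to IL-6 control / Probe or stimulus: Interleukin-6, 33 ng/mL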
STAT1 act-1 – activators of IFN-gamma induced STAT1 signaling; NIH 3T3 STAT1-luciferase reporter, luminescence; 100% = IFN-gamma alone, no compound; activation (% of control), % at 5.5 µM; hit rate 2.6% among 200,000; AID 932;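 active = activation above the screen-wide mean activation plus 3 SD, cut at about 130% in these data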;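 note: raw ratio to IFN-gamma control signal so 100% means no change and 0% no light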
STAT3 act-2 – confirmation of STAT3 signaling activators; U3A STAT3-luciferase reporter, IL-6 potentiation, luminescence; U3A cells lack STAT1; 100 means same as IL-6 alone; shares compounds with STAT3 act-1; hit rate 64% among 1,200; potentiation (% of control), % at 5.7 µM;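 active = percent activation of the STAT3 luciferase reporter above a set limit taken from the earlier primary screen, cut at about 130% in these data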;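 note: 0% = background signal of medium plus substrate and 100% = median of IL-6 with DMSO wells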
NFkB act STAT3ct – activates NF-kappaB, counter-screen to STAT3 activators; shares compounds with STAT3 act-1; activation (% of control), % at 5.7 µM; hit rate 11% among 1,200; human cells, NF-kappaB reporter activation; in the data active = activation above about 120%;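 note: reporter induced by TNF-alpha stimulation; 100% = median of stimulated DMSO wells and 0% = no signal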
STAT1 act-2 – STAT1 activation in STAT3 activator counter-screen; NIH 3T3 STAT1-luciferase reporter, IFN-gamma, luminescence; activation (% of control), % at 5.7 µM; hit rate 13% among 1,200; shares compounds with STAT3 act-1;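 active = activation above the solvent-only control well mean plus 3 SD, set per screening run, cut at about 120% in these data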;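 note: 100% = IFN-gamma with DMSO median signal so 100% means no change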
Active calls of the source: *; . = no result shown.

SMILES | STAT3 inh | NF-kB neuron act | APP 5'UTR act | STAT1 inh | STAT3 act-1 | STAT1 act-1 | STAT3 act-2 | NFkB act STAT3ct | STAT1 act-2
O=C1c2ccccc2CC1Sc1nnc(-c2ccccn2)o1 (stereo not drawn) | -52 | 1.4 | 33 | -7 | 149* | 106 | 130 | 104 | 101
O=[N+]([O-])c1ccc(S(=O)(=O)N2CCN(Cc3c[nH]c4ccccc34)CC2)cc1 | -62 | 0.97 | . | 14 | 152* | 93 | 155* | 105 | 100
Cc1ccc(S(=O)(=O)NC(=O)CSc2nc3ccccc3s2)cc1 | -45 | 1.1 | 1 | -4 | 141* | 104 | 124 | 100 | 100
Cc1ccc(NC(=S)N2CCC(N(C)CC3CCCO3)CC2)cc1 (stereo not drawn) | -2 | 1.1 | -6 | -2 | 103 | 102 | . | . | .
Nc1nc(-c2ccccc2)c(N=Nc2cccnc2)s1 | 14 | 1 | -12 | 10 | 92 | 88 | . | . | .
CCC1=Nc2cc(C(=O)NCc3ccco3)ccc2Sc2ccc(C)cc21 | -58 | 2.7 | -94 | 4 | 145* | 96 | 120 | 154* | 118
O=C(O)c1ccc(CSc2nnc(-c3cccnc3)n2-c2ccc(Br)cc2)cc1 | 24 | 1.3 | -5 | -11 | 84 | 108 | . | . | .
COc1cccc(-n2c(CN3CCN(c4ccccc4)CC3)nc3ccc([N+](=O)[O-])cc3c2=O)c1 | 7 | 0.75 | -6 | 9 | 92 | 92 | . | . | .
COC(=O)c1c(NC(=O)c2ccc(Br)s2)sc2c1CCC2 | -43 | 1.1 | -13 | -4 | 137* | 104 | 123 | 105 | 98
COc1ccc(-n2c(SCC(=O)NCc3ccco3)nc3c([nH]c4ccccc43)c2=O)cc1 | -54 | 1 | 11 | 17 | 154* | 84 | 137* | 104 | 106
O=C1Nc2ccccc2C1(O)c1ccccc1 (stereo not drawn) | 7 | 0.92 | -12 | 1 | 99 | 98 | . | . | .
CN(C)S(=O)(=O)c1ccc(C(=O)Oc2cc(=O)[nH]c3ccccc23)cc1 | -61 | 1 | -10 | -4 | 154* | 103 | 124 | 100 | 98
O=C(Cc1ccccc1)NCCC1=CCCCC1 | 3 | 1.2 | -28 | -3 | 101 | 102 | . | . | .
CN1C(=O)/C(=N\OC(=O)c2cccc3ccccc23)c2ccccc21 | -37 | 0.91 | 4 | 9 | 141* | 92 | 126 | 102 | 89
COc1ccc(N/C=C/C(=O)c2ccc(Oc3ncccn3)cc2)cc1 | 28 | 1.2 | -10 | -7 | 85 | 106 | . | . | .
Cn1c2ccccc2c2ncn(CCCN3CCOCC3)c(=O)c21 | -42 | 1.4 | 24 | 5 | 140* | 95 | 154* | 112 | 108
CN(C)c1ccc(P(=O)(Nc2cccc(C(F)(F)F)c2)N2CCOCC2)c(NC(=O)c2cccs2)c1 (stereo not drawn) | -51 | 1.1 | -13 | -3 | 140* | 103 | 131 | 96 | 99
CCC(CC)NC(=O)Cc1ccccc1[N+](=O)[O-] | -30 | 1.2 | -11 | 10 | 138* | 94 | 140* | 108 | 97
CCCn1c(NC(=O)c2ccccc2)nc2ccccc21 | -33 | 0.99 | -5 | -3 | 137* | 102 | 113 | 106 | 100
O=C(O)CC/C(=C\c1cc([N+](=O)[O-])ccc1Cl)c1nc2ccccc2s1 | -46 | 1 | 4 | 15 | 142* | 87 | 147* | 103 | 92
COc1ccc(C2CC(=O)C=C(NNS(=O)(=O)c3ccc(C)cc3)C2)cc1 (stereo not drawn) | -3 | 1.2 | 22 | -1 | 99 | 101 | . | . | .
NC(N)=N/N=C/c1ccc(OCc2ccccc2)cc1 | 12 | 1.7 | 52 | 15 | 99 | 87 | . | . | .
C/C(=N\NC(=S)Nc1ccccc1C)c1ccc(O)cc1 | 2 | 0.72 | 27 | 5 | 99 | 96 | . | . | .
CC(Sc1c[nH]c2ccccc12)C(=O)O (stereo not drawn) | -48 | 1.2 | 12 | -3 | 147* | 103 | 115 | 99 | 101
O=C1C=C(NCc2ccccc2)c2ccccc2C1=O | -48 | 0.4 | -9 | 9 | 146* | 90 | 132 | 98 | 92
SMILES | STAT3 inh | NF-kB neuron act | APP 5'UTR act | STAT1 inh | STAT3 act-1 | STAT1 act-1 | STAT3 act-2 | NFkB act STAT3ct | STAT1 act-2
Cc1cccn2cc(CNc3ccccc3)nc12 | 8 | 2.3 | 17 | -25 | 98 | 123 | . | . | .
O=C(NN1CCCCC1)c1cccc2ccccc12 | 3 | 2.5 | 12 | 1 | 106 | 100 | . | . | .
Cc1ccc(-n2c(N)c(-c3nc4ccccc4n3C)sc2=S)cc1 | -94 | 1.4 | 17 | -2 | 183* | 102 | 176* | 109 | 117
Cc1ccc(S(=O)(=O)CCNC(=O)Cc2ccccc2)cc1 | 13 | 0.93 | -5 | 0 | 95 | 98 | . | . | .
CNC(=S)N1N=C(c2ccc(C)cc2)CC1c1ccc(N(C)C)cc1 (stereo not drawn) | 9 | 2 | 4 | -13 | 99 | 112 | . | . | .
Cc1[nH]c2ccccc2c1Cc1nnc(SCC(N)=O)o1 | -66 | 1 | -5 | 11 | 153* | 87 | 103 | 100 | 96
O=c1oc(-c2cccs2)nc2scc(-c3cccs3)c12 | -43 | 1.9 | 200* | -6 | 140* | 106 | 123 | 114 | 116
CCOc1ccc(C(C)=O)cc1CSC(=N)N | 16 | . | -19 | 20 | 91 | 82 | . | . | .
O=c1c2ccccc2nc(SCc2nc3ccccc3s2)n1CCCO | -35 | 1.1 | 50 | -29 | 137* | 127 | 151* | 121* | 151*
COc1cccc(C(=O)NCc2ccc(-c3nc4ccccc4s3)cc2)c1 | 12 | 1.6 | 45 | -16 | 95 | 114 | . | . | .
Cc1ccc(-n2[nH]c(C)c(C=Nc3cc(C)ccn3)c2=O)cc1 | -42 | 1.3 | 24 | -6 | 138* | 106 | 102 | 101 | 103
CCOc1ccc(NC(=O)C(C)Oc2ccccc2C(=O)Nc2ccc(C)c(Cl)c2)cc1 (stereo not drawn) | -61 | 1.1 | -13 | -10 | 149* | 109 | 137* | 111 | 103
Cc1ccc(OC(=O)c2cccc(S(=O)(=O)N(C)C)c2)c(-n2nc3ccccc3n2)c1 | -1 | 2.8 | 32 | -12 | 99 | 112 | . | . | .
CCOc1ccc(NC(=O)C(=S)NC2CCCCC2)cc1 | -3 | 1.6 | 57 | -31 | 105 | 126 | . | . | .
Cc1cc(C)c(S(=O)(=O)Nc2cccc(/C=C/C(=O)O)c2)c(C)c1 | 4 | 1.1 | -17 | 4 | 96 | 96 | . | . | .
CN1CCc2c(sc3ncn4nc(-c5ccccc5O)nc4c23)C1 | -98 | 1.2 | -9 | -6 | 182* | 106 | 164* | 107 | 101
COc1ccccc1/C=N/NC(=O)C1=NNC(c2ccccc2)(c2ccccc2)C1 | -52 | 0.98 | 12 | 10 | 149* | 91 | 120 | 101 | 93
CCCCn1c(=O)[nH]c(=O)c2c1nc(-c1ccccc1F)n2Cc1ccccc1OC | -20 | 0.77 | 12 | -2 | 119 | 100 | . | . | .
